Hits are enriched below; roughly 3.7% of the tested compounds scored in any of these assays.
ERAP1 HTS inh: inhibitors of human ERAP1 aminopeptidase. hit rate 0.15% among 340,000. recombinant ERAP1, Leu-AMC fluorescence, 60 min. Q9NZ08. inhibition, % at 10.7 µM;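 active = mean replicate inhibition of at least 30%, or all replicates individually reaching that 30% level; inactive = mean below 30% and not every replicate reaching it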;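 note: 0% = neutral control wells and 100% = L-leucinethiol positive control wells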
E-selectin induc: induces E-selectin expression in human endothelial cells; hit rate 0.37% among 260,000; AID 686992; P16581; HUVEC E-selectin immunofluorescence imaging; normalized: neutral wells 0, TNF-alpha wells 100; activation, % at 7.58 µM;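 active = mean E-selectin-positive cell signal at least 10% of the positive control, reached in at least 60% of replicates, without over 20% cell loss; inconclusive = no rule given, readout overlaps actives, possibly toxicity-flagged; inactive = the rest, including those meeting only one limit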
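assay system = HUVEC, human umbilical vein endothelial cells | input = 3,000 HUVEC seeded per well | medium = EGM-2 growth medium on 0.1% gelatin-coated wells | dosing = one compound dose added by pin transfer | signal = immunofluorescence imaging | read-out basis = % PE-positive cells | control set = TNF-alpha, DMSO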
F508del corr: correctors of CFTR F508del function in bronchial epithelial cells. CFBE cells, YFP halide quenching; stimulated with forskolin plus potentiator P3; % fluorescence drop versus neutral controls. activity (quench increase), % at 7.58 µM. hit rate 0.36% among 350,000;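 active = mean added fluorescence quench of at least 8% versus neutral control, with both replicates also reaching 8%; inconclusive = only one of the mean or replicate conditions met; inactive = mean below 8% and not both replicates reaching 8%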;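 note: cells transiently co-express mutant CFTR-F508del with the halide-sensitive YFP; corrector assay measuring rescue of mutant channel to the surface after 24 h compound exposure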
DENV2 CPE: protects cells from dengue virus 2 cytopathic effect. DENV2-infected cells, cytopathic effect rescue, plate reader. CPE inhibition, % at 9.99 µM. hit rate 1.7% among 350,000; in the data active = CPE inhibition above about 20%, passing the limit was not always enough; inconclusive = no clear call, values can overlap the other calls; tested in BHK-21 cells;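 note: 0% = median of neutral control wells and 100% = median of positive control wells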
FGF22 binding: shifts melting point of recombinant human FGF22. Q9HCT0. recombinant FGF22 thermal shift, SYPRO orange fluorescence; percent of sucrose octasulfate shift, DMSO zero. activity (Tm shift, normalised), % at 9.99 µM. hit rate 1.5% among 340,000;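 active = mean Tm shift, scaled 0 neutral to 100 positive control, at about 1.3% or above, every replicate too, limit read from the data; inconclusive = no clear call, values can overlap the other calls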
Target sequence (Q9HCT0 whole entry, looked up): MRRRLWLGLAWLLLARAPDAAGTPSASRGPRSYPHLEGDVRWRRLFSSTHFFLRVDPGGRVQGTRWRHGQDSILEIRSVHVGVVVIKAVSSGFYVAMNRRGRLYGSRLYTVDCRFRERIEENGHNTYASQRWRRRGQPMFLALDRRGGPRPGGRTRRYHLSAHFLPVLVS
An asterisk follows results filed as active; u = inconclusive; x = no result shown.

SMILES	ERAP1 HTS inh	E-selectin induc	F508del corr	DENV2 CPE	FGF22 binding
CC(=O)NC[C@H]1[C@@H](c2ccc(-c3ccccc3)cc2)[C@@H](CO)N1C(=O)C1CCC1	-2.2	0.3	0.8	31.4*	-0.5
Cc1ccc(S(=O)(=O)Nc2ccc3c(c2)C(=O)N([C@H](C)CO)C[C@@H](C)[C@H](CN(C)C)OCCCC[C@@H](C)O3)cc1	-1.9	-0.1	-1.0	-8.4	-0.1
C/C=C/c1ccc([C@H]2[C@@H](CO)N3CCCCN(C)C[C@H]23)cc1	0.1	-0.1	0.9	54.1*	-0.1
CCOC(=O)C1CCN(C(=O)c2cccc(NC3=NC4CS(=O)(=O)CC4S3)c2)CC1 (stereo unspecified)	0.2	1.3	-2.8	8.2	-0.1
COc1ccc2c3c([nH]c2c1)[C@H](CO)N(C(=O)C1CCC1)CC31CCN(C(=O)NC(C)C)CC1	2.0	-0.2	-2.4	0.2	-0.1
O=C(Nc1ccc2c(c1)OCO2)N[C@H]1CC[C@@H](CCNC(=O)C2CCCCC2)O[C@@H]1CO	1.2	-1.9	-0.5	4.9	-0.2
CC(NC(=O)c1ccccc1)C(=O)N/N=C/c1cccc([N+](=O)[O-])c1 (stereo unspecified)	-4.4	-0.5	1.0	-1.3	43.0*
O=C(NN=Cc1c[nH]c2ccccc12)NN=Cc1c[nH]c2ccccc12	-1.7	-0.1	1.0	-0.1	0.2
Cc1cc([N+](=O)[O-])nn1CC(=O)NCCCN1CCOCC1	2.0	26.7*	-0.6	6.0	-0.1
COc1cc(NC(=O)c2nccnc2N)cc(C(=O)Nc2cccc(C(F)(F)F)c2)c1	-3.6	0.3	2.6	0.5	0.4
C/C=C/c1ccc([C@H]2[C@@H](CO)N(C(C)=O)C23CN(C(=O)c2ccncc2)C3)cc1	-0.8	0.0	0.4	-2.4	-0.3
O=C(NCC[C@H]1CC[C@H](NC(=O)c2cccnc2)[C@H](CO)O1)Nc1ccc(C(F)(F)F)cc1	1.9	-0.2	-0.4	u	-0.1
O=C(C[C@@H]1CC[C@H]2[C@@H](COC[C@H](O)CN2Cc2ccccc2)O1)N[C@@H]1CCN(Cc2ccccc2)C1	3.9	0.2	-0.5	38.6*	-0.9
C=CCn1c(SCC(=O)N(C)C2CCS(=O)(=O)C2)nc2ccccc2c1=O (stereo unspecified)	-5.0	0.3	18.9*	6.7	0.5
COc1ccccc1NC(=O)COC(=O)c1ccc(S(=O)(=O)N2CCCCCC2)cc1	0.5	-0.2	-0.6	u	43.2*
COc1ccc(S(=O)(=O)Nc2ccc3c(c2)C(=O)N([C@H](C)CO)C[C@H](C)[C@H](CN(C)C(=O)Nc2ccc(C(F)(F)F)cc2)OCCCC[C@H](C)O3)cc1	-3.4	0.0	0.9	75.7*	0.0
Cc1noc(C)c1NC(=O)N(C)C[C@@H]1Oc2ccc(NC(=O)CCCCCC(=O)Nc3ccccc3N)cc2C(=O)N([C@H](C)CO)C[C@@H]1C	2.1	-1.2	1.7	15.0	-0.1
C[C@@H]1CCCCO[C@@H](CN(C)Cc2ccccc2)[C@H](C)CN([C@H](C)CO)C(=O)c2cc(NC(=O)Nc3ccccc3)ccc2O1	1.7	x	0.2	-10.9	0.0
C[C@@H]1CN([C@@H](C)CO)C(=O)Cc2cc(NC(=O)Cn3cnnn3)ccc2O[C@@H]1CN(C)C(=O)Nc1ccc(F)cc1	x	-3.1	0.4	x	x
Cc1ccc(S(=O)(=O)N[C@@H]2CC[C@@H](CCNC(=O)C3CC3)O[C@@H]2CO)cc1	-2.4	0.2	1.4	u	0.0
O=C(/C=C/c1ccc(S(=O)(=O)N2CCOCC2)cc1)NC(=S)Nc1ccc(Cl)cc1Cl	-1.3	x	-0.5	-6.9	43.3*
C[C@@H]1CCCCO[C@H](CN(C)S(=O)(=O)c2cccs2)[C@@H](C)CN([C@@H](C)CO)C(=O)c2cc(NC(=O)c3ccccc3)ccc2O1	x	0.5	-0.5	22.8*	-0.3
CCOC(=O)[C@]12CCCC=C1N(Cc1ccccc1)C(=O)[C@H](CC(=O)NCc1cccs1)C2	0.1	1.6	-0.2	54.6*	0.0
C[C@H]1CCCCO[C@H](CN(C)C(=O)C2CCCCC2)[C@@H](C)CN([C@@H](C)CO)C(=O)c2cc(NC(=O)Nc3ccc(F)cc3)ccc2O1	2.9	0.9	-2.6	7.6	-0.4
COC(=O)C[C@@H]1CC[C@H]2[C@H](COc3ccc(NC(=O)c4cnccn4)cc3C(=O)N2C)O1	-0.3	-0.1	-0.4	-11.8	-0.1
SMILES	ERAP1 HTS inh	E-selectin induc	F508del corr	DENV2 CPE	FGF22 binding
CCOC(=O)c1cc(-c2ccccc2C)nn1Cc1cc(C)no1	-0.8	1.4	-0.2	32.0*	0.0
C[C@H]1CN([C@@H](C)CO)C(=O)c2cccc(NC(=O)Nc3cccc4ccccc34)c2O[C@@H]1CN(C)S(=O)(=O)c1ccc(F)cc1	2.4	-0.8	3.9	6.2	-0.5
O=C(c1cc(-c2ccccc2)n[nH]1)N1CCN(S(=O)(=O)c2ccccc2)CC1	-0.7	-0.1	-3.4	43.0*	-0.1
C[C@H]1CN([C@@H](C)CO)C(=O)Cc2cc(NC(=O)Nc3ccc4c(c3)OCO4)ccc2O[C@H]1CN(C)Cc1ccc(C(=O)O)cc1	-0.8	x	-0.4	78.3*	-0.1
O=C(NNC(=O)c1cccc2ccccc12)c1cccc(F)c1	1.3	1.2	4.9	-7.1	43.4*
CCC(=O)N1CC(=O)N2[C@H](CO)[C@H](c3ccc(C#Cc4cccc(F)c4)cc3)[C@@H]2C1	-0.5	0.0	0.1	6.5	x
CNC(=O)C[C@@H]1CC[C@H]2[C@H](COc3ccc(NC(=O)c4ccc(F)cc4)cc3C(=O)N2C)O1	-0.9	0.0	2.7	0.2	0.1
O=C(C[C@@H]1CC[C@@H]2[C@H](COC[C@@H](O)CN2Cc2ccccc2)O1)NCc1ccccc1Cl	-4.1	0.0	-0.2	33.4*	-0.3
O=C(NCC(c1ccco1)N1CCc2ccccc21)C(=O)Nc1ccccc1F (stereo unspecified)	1.9	x	-1.1	1.7	x
O=C(CC1S/C(=N/N=C/c2c[nH]c3ccccc23)NC1=O)Nc1ccccc1 (stereo unspecified)	-3.9	-0.2	x	20.3*	0.5
CC(C)CC#Cc1ccc2c(c1)O[C@@H](CN(C)Cc1ccc(F)cc1)[C@@H](C)CN([C@H](C)CO)S2(=O)=O	-1.1	-0.1	4.3	45.4*	-0.7
COc1ccc(C(=O)Nc2cc(C)c(NC(=O)c3ccccn3)cn2)cc1	-2.6	x	0.8	1.6	-0.3
CC1CN(C(=O)c2cc3c(=O)n4ccccc4nc3n2C)CC(C)O1 (stereo unspecified)	37.9*	x	2.1	0.0	0.0
CCc1cc(Cn2nc(C(=O)O)cc2-c2ccccc2)on1	1.6	0.0	1.8	1.3	0.0
O=C(C1CCCC1)N1CC2(C1)[C@@H](c1ccccc1)[C@@H](CO)N2CCC(F)(F)F	-0.5	-0.1	0.7	0.0	x
CC1CCCCN1C(=O)CCc1nnc(Cc2c[nH]c3ccccc23)o1 (stereo unspecified)	-4.2	x	-2.0	3.6	43.7*
